Laboratory results published in publication PMC9925696 (Neuro-Oncology, 2022).
Entries after “also recorded” stand apart in the source; their conditions may differ. Marks after values point to notes of the source that are not given here.

Tests used:
[1] = Safety evaluation; type: in vivo, human
In short: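 Adults (≥20 years) with recurrent/progressive grade 2-4 IDH1-R132 glioma received oral twice-daily dosing in 21-day cycles at 125-1400 mg (six levels). Escalation used a modified continual reassessment method (Bayesian logistic regression, overdose control) with cohorts of 3-6 patients and DLT assessment over the 21-day cycle. TEAEs were recorded up to 28 days after the last dose, graded by CTCAE v4.0 and counted once per patient at worst severity. LVEF was monitored by echocardiography or MUGA.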

[2] = Plasma pharmacokinetics of DS-1001; type: in vivo, human; conditions: for Increase in Cmax and AUC0-8 h with dose: day 1 and day 8 of cycle 1
[3] = tested on: recurrent/progressive IDH1-mutant (R132) glioma; test: Tumor response by RANO / RANO-LGG, PFS, treatment duration; type: in vivo, human; conditions: for Duration of CR: still on treatment
In short: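 MRI was performed every 6 weeks. Investigators classed tumors at enrollment as contrast-enhancing (assessed by RANO) or non-enhancing (assessed by RANO-LGG). Longest and orthogonal diameters were measured on the largest FLAIR/T2 slice. Best overall response required a confirmatory scan at least 4 weeks later. ORR counted CR, PR and MR. PFS ran from first dose to progression or death. Dosing was oral twice daily, continued until progression or intolerable toxicity.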

[4] = DS-1001 concentration in resected tumor tissue, plasma and CSF; type: in vivo, human; conditions: for DS-1001 concentration in resected tumor tissue: free form
In short: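 Drug levels were measured by validated LC-MS/MS and expressed as the free form. CSF was collected at screening and on cycle 1 day 15 (±3 days). Resected tumor and matched plasma were taken on the day of salvage surgery, after oral twice-daily dosing continued until surgery. Where a patient gave several tumor samples, the range is given. The brain/plasma ratio used the matched plasma sample.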

[5] = tested on: D-2-hydroxyglutarate (D-2-HG); test: D-2-HG concentration in resected tumor tissue; type: in vivo, human
In short: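 Patients with IDH1-R132 glioma who were scheduled for salvage surgery after progression took the oral test compound twice daily until surgery. Tumor was resected on the day of surgery, homogenized in 0.1 w/v% bovine serum albumin solution, and derivatized with diacetyl-l-tartaric anhydride. D-2-HG was then quantified by LC-MS/MS against a commercial D-2-HG reference standard. On-treatment values were compared with matched archived frozen tumor from previous surgery, where available.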

[6] = mice, preclinical; cited from earlier work
[7] = tested on: orthotopic patient-derived xenograft model; conditions: continuous administration, preclinical; cited from earlier work
[8] = 12 non-enhancing tumors, RANO-LGG
[9] = non-enhancing (n = 12), RANO-LGG
[10] = Patient #003, 500 mg bid, 16.9 h after last dose
[11] = Patient #006, 700 mg bid, 7.2 h after last dose

Cc1cn(C(=O)c2c(-c3c(Cl)cc(Cl)cc3Cl)noc2C(C)(C)F)c2cccc(/C=C/C(=O)O)c12 [DS-1001]
Patients with at least 1 AE of any grade or causality ([1]; 45 of 47): 95.7% | Tolerability / safety profile ([1]; 125-1400 mg bid oral): well tolerated; also recorded: favorable safety profile | Maximum tolerated dose (MTD) ([1]; 125-1400 mg bid oral, highest dose level 1400 mg bid): not reached | Alanine aminotransferase increased, all grades ([1]; N = 47): 4 (8.5) n (%) | Alanine aminotransferase increased, grade 3 ([1]; N = 47): 3 (6.4) n (%) | All AEs, grade 3 ([1]; N = 47): 20 (42.6) n (%) | Alopecia, all grades ([1]; N = 47): 13 (27.7) n (%) | Alopecia, grade 3 ([1]; N = 47): 0 n (%) | Arthralgia, all grades ([1]; N = 47): 13 (27.7) n (%) | Arthralgia, grade 3 ([1]; N = 47): 1 (2.1) n (%) | Aspartate aminotransferase increased, all grades ([1]; N = 47): 3 (6.4) n (%) | Aspartate aminotransferase increased, grade 3 ([1]; N = 47): 2 (4.3) n (%) | Back pain, all grades ([1]; N = 47): 10 (21.3) n (%) | Back pain, grade 3 ([1]; N = 47): 0 n (%) | Decreased appetite, all grades ([1]; N = 47): 5 (10.6) n (%) | Decreased appetite, grade 3 ([1]; N = 47): 0 n (%) | Diarrhea, all grades ([1]; N = 47): 22 (46.8) n (%) | Diarrhea, grade 3 ([1]; N = 47): 2 (4.3) n (%) | Dose interruption due to arthralgia ([1]; N = 47): 10.6% | Dose interruption due to neutrophil count decreased ([1]; N = 47): 12.8% | Dose reduction associated with alanine aminotransferase increased ([1]; N = 47): 4.3% | Dose reduction associated with arthralgia ([1]; N = 47): 10.6% | Dose reduction associated with back pain ([1]; N = 47): 6.4% | Dose reduction associated with neck pain ([1]; N = 47): 2.1% | Dose reduction associated with neutrophil count decreased ([1]; N = 47): 6.4% | Dose reduction associated with white blood cell count decreased ([1]; N = 47): 4.3% | Dry skin, all grades ([1]; N = 47): 10 (21.3) n (%) | Dry skin, grade 3 ([1]; N = 47): 0 n (%) | Feces soft, all grades ([1]; N = 47): 6 (12.8) n (%) | Feces soft, grade 3 ([1]; N = 47): 0 n (%) | Grade 4 or 5 AEs or serious drug-related AEs ([1]; N = 47): No grade 4 or 5 AEs or serious drug-related AEs were reported | Headache, all grades ([1]; N = 47): 11 (23.4) n (%) | Headache, grade 3 ([1]; N = 47): 1 (2.1) n (%) | Hypophosphatemia, all grades ([1]; N = 47): 2 (4.3) n (%) | Hypophosphatemia, grade 3 ([1]; N = 47): 2 (4.3) n (%) | Nasopharyngitis, all grades ([1]; N = 47): 7 (14.9) n (%) | Nasopharyngitis, grade 3 ([1]; N = 47): 0 n (%) | Nausea, all grades ([1]; N = 47): 12 (25.5) n (%) | Nausea, grade 3 ([1]; N = 47): 0 n (%) | Neutrophil count decreased, all grades ([1]; N = 47): 7 (14.9) n (%) | Neutrophil count decreased, grade 3 ([1]; N = 47): 6 (12.8) n (%) | Patients with TEAEs associated with dose reduction ([1]; N = 47): 27.7% | Patients with at least 1 dose interruption due to TEAEs ([1]; N = 47): 57.4% | Patients with at least 1 grade 3 AE (TEAE) ([1]; N = 47): 42.6% | Pruritus, all grades ([1]; N = 47): 14 (29.8) n (%) | Pruritus, grade 3 ([1]; N = 47): 0 n (%) | Rash, all grades ([1]; N = 47): 11 (23.4) n (%) | Rash, grade 3 ([1]; N = 47): 0 n (%) | Skin hyperpigmentation, all grades ([1]; N = 47): 25 (53.2) n (%) | Skin hyperpigmentation, grade 3 ([1]; N = 47): 0 n (%) | Vomiting, all grades ([1]; N = 47): 9 (19.1) n (%) | Vomiting, grade 3 ([1]; N = 47): 0 n (%) | White blood cell count decreased, all grades ([1]; N = 47): 3 (6.4) n (%) | White blood cell count decreased, grade 3 ([1]; N = 47): 3 (6.4) n (%) | Alanine aminotransferase increased, grade 3 ([1]; N = 47, text): 6.4% | Alopecia, any grade ([1]; N = 47, text): 27.7% | Arthralgia, any grade ([1]; N = 47, text): 27.7% | Aspartate aminotransferase increased, grade 3 ([1]; N = 47, text): 4.3% | Back pain, any grade ([1]; N = 47, text): 21.3% | Diarrhea, any grade ([1]; N = 47, text): 46.8% | Diarrhea, grade 3 ([1]; N = 47, text): 4.3% | Dry skin, any grade ([1]; N = 47, text): 21.3% | Headache, any grade ([1]; N = 47, text): 23.4% | Hypophosphatemia, grade 3 ([1]; N = 47, text): 4.3% | Nausea, any grade ([1]; N = 47, text): 25.5% | Neutrophil count decreased, grade 3 ([1]; N = 47, text): 12.8% | Pruritus, any grade ([1]; N = 47, text): 29.8% | Rash, any grade ([1]; N = 47, text): 23.4% | Skin hyperpigmentation, any grade ([1]; N = 47, text): 53.2% | White blood cell count decreased, grade 3 ([1]; N = 47, text): 6.4% | Dose-limiting toxicity (DLT) ([1]; at 1000 mg bid): One DLT, grade 3 white blood cell count decreased | Dose modification due to pain ([1]; doses ≤250 mg bid): no dose modification due to pain | Dose modification due to pain ([1]; doses ≥500 mg bid): most patients who received long-term administration of DS-1001 required dose modifications due to episodes of pain | Discontinued due to an AE (alanine aminotransferase increased) ([1]; of 39 patients who discontinued): 1 patients | All AEs, all grades ([1]; safety analysis set N = 47): 45 (95.7) n (%) | Increase in Cmax and AUC0-8 h with dose ([2]; 125 to 700 mg bid): approximately dose-proportional | Increase in Cmax and AUC0-8 h with dose ([2]; 700 to 1400 mg bid): less than dose-proportional | Median Tmax across dose range ([2]; day 1 of cycle 1, 125-1400 mg bid): 2 to 6 h | Median Tmax across dose range ([2]; day 8 of cycle 1, 125-1400 mg bid): 2 to 4 h | Steady-state levels achieved (plasma trough plateau) ([2]; most dose levels, except 1400 mg bid, data not shown): ≤ 4 days | Response by 1p/19q codeletion status ([3]; 1p/19q-codeleted vs non-codeleted): Measurable response was observed in both 1p/19q-codeleted and non-codeleted cases | Number of MRs [3, 8]: 3 | Number of PRs [3, 8]: 1 | Number of CRs ([3]; 35 enhancing tumors, RANO): 2 | Number of PRs ([3]; 35 enhancing tumors, RANO): 4 | Median response duration ([3]; both lesion types): has not been reached | Doses at which responses were observed ([3]; data limited): ≥ 125 mg bid | Confirmed best overall response: complete response ([3]; enhancing (n = 35), RANO): 2 (5.7) n (%) | Confirmed best overall response: partial response ([3]; enhancing (n = 35), RANO): 4 (11.4) n (%) | Confirmed best overall response: progressive disease ([3]; enhancing (n = 35), RANO): 17 (48.6) n (%) | Confirmed best overall response: stable disease ([3]; enhancing (n = 35), RANO): 11 (31.4) n (%) | Objective response rate ([3]; enhancing (n = 35), RANO): 6 (17.1) n (%) | Confirmed best overall response: not evaluated ([3]; enhancing (n = 35), treatment discontinued before first response assessment): 1 (2.9)^b n (%) | Median progression-free survival ([3]; enhancing glioma cohort, all doses, 95% CI 6.1 to 17.7 weeks): 10.4 weeks | Median progression-free survival ([3]; enhancing glioma cohort, 95% CI 6.1 to 17.7 months (abstract)): 10.4 months | Patients with tumor measurements decreased from baseline ([3]; enhancing tumors, 15 of 35): 42.9% | Objective response rate ([3]; enhancing tumors, RANO): 17.1% | Confirmed best overall response: not evaluated ([3]; non-enhancing (n = 12)): 0 (0.0) n (%) | Confirmed best overall response: complete response [3, 9]: 0 (0.0) n (%) | Confirmed best overall response: minor response [3, 9]: 3 (25.0) n (%) | Confirmed best overall response: partial response [3, 9]: 1 (8.3) n (%) | Confirmed best overall response: progressive disease [3, 9]: 0 (0.0) n (%) | Confirmed best overall response: stable disease [3, 9]: 8 (66.7) n (%) | Objective response rate [3, 9]: 4 (33.3) n (%) | Median progression-free survival ([3]; non-enhancing glioma cohort, 95% CI 24.1 to not reached): not reached | Patients with tumor measurements decreased from baseline ([3]; non-enhancing tumors, 11 of 12): 91.7% | Objective response rate ([3]; non-enhancing tumors, RANO-LGG): 33.3% | Duration of CR ([3]; patient with IDH1-mutant anaplastic oligodendroglioma): approximately 95 weeks | Duration of CR ([3]; patient with astrocytoma (IDH-mutant, grade 4)): approximately 174 weeks | Brain/plasma concentration ratio [4, 10]: 0.77 | DS-1001 concentration in resected tumor tissue [4, 10]: 5720 ng/g tissue | Brain/plasma concentration ratio ([4]; Patient #004, 500 mg bid, 4.1, 4.2 h after last dose): 0.19 | Brain/plasma concentration ratio [4, 11]: 0.58 | DS-1001 concentration in resected tumor tissue [4, 11]: 6130 ng/g tissue | DS-1001 in CSF ([4]; day 15 of cycle 1): appeared in CSF | Brain / tumor distribution of DS-1001 ([4]; resected tumor samples, salvage surgery): favorable brain distribution; also recorded: a high drug concentration was detected in all resected tumor samples | D-2-HG in on-treatment tumor tissue versus pre-treatment samples ([5]; 125 mg bid): significantly lower levels of D-2-HG compared with the pre-treatment samples | D-2-HG in on-treatment tumor tissue versus archived samples ([5]; seven on-treatment samples, 125-700 mg bid): significantly lower amount of D-2-HG compared with pre-study archived samples; also recorded: extremely low compared with matched archived samples; also recorded: lower than archived samples; also recorded: significantly low levels of D-2-HG | Distribution to the brain [6]: good distribution to the brain | D-2-HG [7]: D-2-HG reduction | Tumor growth [7]: Tumor growth inhibition
